Results from different studies.
Compare with care: the assays were run in different laboratories.
Effect on: cell growth or viability

| SMILES | cell line | assay | conditions | endpoint | result |
| --- | --- | --- | --- | --- | --- |
| O=C(Nc1ccc(Cl)cc1)Nc1cccc(-c2cn(Cc3ccc(Br)cc3)nn2)c1 | Huh-7 | CCK-8 | 50 µM, 48 h | viability | 60.5% |
| O=C1[O][Pt]2([NH][C@@H]3CCCC[C@H]3[NH]2)[O]C1=O | THLE3 | imaging | 72 h | IC50 | 32.2 µM |
| CN(C)C(=O)c1sc2nc(-c3ccccc3)ccc2c1N | HepG2 |  | 72 h | IC50 | > 100 µM |
| Cc1cccc(F)c1NC(=N)CC(O)c1cc2c(F)cc(F)cc2c2cc(C(F)(F)F)ccc12 (stereo not drawn) | HepG2 | neutral red | 24 h | IC50 | 22.8 µM |
| COc1ccc(-c2cc(C(F)(F)F)c3c(N)c(C(=O)NC4CC4)sc3n2)cc1 | HepG2 |  | 72 h | IC50 | > 100 µM |
| N=C(CC(O)c1cc2c(F)cc(F)cc2c2cc(C(F)(F)F)ccc12)Nc1ccc(N2CCC(F)(F)CC2)cc1 (stereo not drawn) | HepG2 | neutral red | 24 h | IC50 | 53.8 µM |
| N.N.[Cl][Pt][Cl] | Ramos | ATP luminescence | 10 µM, 72 h | inhibition | 100% |
| Nc1c(C(=O)NCc2ccc(F)cc2)sc2nc(-c3ccccc3)ccc12 | HepG2 |  | 72 h | IC50 | > 100 µM |
| N=C(CC(O)c1cc2c(F)cc(F)cc2c2cc(C(F)(F)F)ccc12)Nc1cc(F)c(F)c(F)c1 (stereo not drawn) | HepG2 | neutral red | 24 h | IC50 | 18.3 µM |
